We go through six compounds from ChEMBL document CHEMBL4732019, “Collaborative virtual screening to elaborate an imidazo[1,2-a]pyridine hit series for visceral leishmaniasis” (RSC Med Chem, 2021).

The nature of the first series: Kinetic solubility of the compound at 200 uM incubated for 24 hrs at pH 7.4 by HPLC/UV analysis. In kind it is physicochemical. The settings on record: buffer, pH 7.4, 24 h. The essentials: (§1)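 Shake-flask method: 10 mM DMSO stock diluted to 200 μM in phosphate buffer pH 2.0 or pH 7.4 (2% DMSO final). Shaken at 500 rpm, 24 h, room temperature, then filtered through polycarbonate membrane. Filtrate quantified by HPLC-UV against 1, 20 and 200 μM standards injected in duplicate.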
On to `Cc1ccn2c(Nc3ccc(F)cc3)c(-c3ccccn3)nc2c1`, for which the Kinetic_solubility was less than 0.5 µg/mL.
`Cc1ccn2c(NC3CCCC3)c(-c3ccc(N(C)C)cc3)nc2c1`: the Kinetic_solubility is less than 0.5 µg/mL.
Compound `Cc1ccc2nc(-c3ccccn3)c(Nc3ccc4c(c3)OCCO4)n2c1` gave a Kinetic_solubility of 8 µg/mL.
The compound `COc1ccn2c(Nc3ccc(F)cn3)c(-c3ccccn3)nc2c1` showed a Kinetic_solubility greater than 76 µg/mL.
On to `Clc1ccc2nc(-c3ccccn3)c(Nc3ccc4c(c3)OCCO4)n2c1`, for which the Kinetic_solubility is less than 0.5 µg/mL.

The nature of the next series: Kinetic solubility of the compound at 200 uM incubated for 24 hrs at pH 2 by HPLC/UV analysis. In kind it is physicochemical. The settings on record: buffer, pH 2, 24 h. In a few lines: as §1
Regarding `Cc1ccn2c(Nc3ccc(F)cc3)c(-c3ccccn3)nc2c1`, the Kinetic_solubility is 73 µg/mL.
Regarding `Cc1ccn2c(NC3CCCC3)c(-c3ccc(N(C)C)cc3)nc2c1`, the Kinetic_solubility was 67 µg/mL.
As to `Cc1ccc2nc(-c3ccccn3)c(Nc3ccc4c(c3)OCCO4)n2c1`, the Kinetic_solubility came to 72 µg/mL.
In turn, `COc1ccn2c(Nc3ccc(F)cn3)c(-c3ccccn3)nc2c1` registered a Kinetic_solubility greater than 76 µg/mL.
In turn, `Clc1ccc2nc(-c3ccccn3)c(Nc3ccc4c(c3)OCCO4)n2c1` had a Kinetic_solubility greater than 76 µg/mL.

The next series is described as follows: Drug uptake in BALB/c mouse plasma at 50 mg/kg, po measured after 24 hrs by LC/MS/MS analysis. In kind it is ADME, organism-based. As to conditions: in vivo; call rule not given here.
Consider `COc1ccn2c(Nc3cc(F)cc(F)c3)c(-c3ccccn3)nc2c1`, for which the Drug uptake entry is given as “Not Active”.
